Source: PubChem (several laboratories)
PG9 binder = small molecules binding HIV-1 gp120 antibody PG9. AID 624416. inhibition, % at 6.7 µM. hit rate 0.43% among 360,000. TR-FRET gp120-PG9 antibody binding; in the data active = inhibition above about 8.5%
NR2E3 ag-1 = activates human NR2E3 receptor; inhibition of corepressor binding, % at 3.98 µM; hit rate 0.35% among 360,000; CHO-S Gal4-NCOR/VP16-NR2E3 two-hybrid, luciferase;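 active = inhibition above the mean of all tested compounds plus 3 SD, cut at about 70% in these data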;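 note: 0% = DMSO with NR2E3 transfected cells and 100% = cells lacking NR2E3 construct; higher means lower luciferase signal from less NR2E3 corepressor binding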
Target sequence (Q9Y5X4 whole entry, looked up, the tested form may be a part): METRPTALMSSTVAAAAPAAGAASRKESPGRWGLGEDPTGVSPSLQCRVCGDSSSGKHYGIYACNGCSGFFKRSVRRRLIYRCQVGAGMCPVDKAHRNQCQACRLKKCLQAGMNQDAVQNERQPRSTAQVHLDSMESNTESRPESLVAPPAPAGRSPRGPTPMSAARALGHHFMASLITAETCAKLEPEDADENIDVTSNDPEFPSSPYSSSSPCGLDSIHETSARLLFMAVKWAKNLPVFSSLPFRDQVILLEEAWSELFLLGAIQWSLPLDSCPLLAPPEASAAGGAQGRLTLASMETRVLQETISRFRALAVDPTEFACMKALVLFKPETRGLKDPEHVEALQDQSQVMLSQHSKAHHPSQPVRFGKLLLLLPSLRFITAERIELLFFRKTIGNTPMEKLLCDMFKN
PKA-R1A activ = activates the PKA-R1A holoenzyme complex; P00514+P68181; PKA-R1A dissociation, Cy5-IP20 fluorescence polarization; scaled: DMSO 0%, 113 µM cGMP 100%; activation, % at 11.4 µM; hit rate 0.083% among 340,000;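 active = percent activation above the mean of all tested compounds plus 3 SD, cut at about 19% in these data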;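 note: higher means more PKAc released from R1A so a rise in polarization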
PKA-R2B activ = activates the human PKA-R2B holoenzyme complex | P22694+P31323 | hit rate 0.079% among 340,000 | PKA-R2B holoenzyme dissociation, Cy5-IP20 fluorescence polarization; R2B truncated from residue 108, S112A mutant; 0% DMSO only, 100% 113 µM cGMP | activation, % at 11.4 µM;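 active = activation above a cutoff set at the mean over all compounds plus 3 SD, cut at about 18% in these data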;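 note: higher means more holoenzyme dissociation and a rise in polarization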
NR2E3 ag-2 = agonists of human nuclear receptor NR2E3; hit rate 0.12% among 320,000; GST-NR2E3/biotin-RetCOR TR-FRET, 1536-well; inhibition of corepressor binding, % at 4.78 µM; Q9Y5X4;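 active = percent inhibition above the cutoff of mean plus 3 SD of all tested compounds, set per screening campaign, cut at about 20% in these data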;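 note: 0% = DMSO wells and 100% = biotin wells as full block of FRET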
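Material – GST-tagged NR2E3 plus biotinylated RetCOR corepressor · Quantity – NR2E3 fusion 1.35 nM · Times – 5 h incubation at 4 °C · Medium – pH 7.5 Tris-based buffer · Technique – TR-FRET, Eu(K)-anti-GST donor, streptavidin-D2 acceptor, ex 340, em 617/671 nm · Benchmarks – high control biotin, low control 0.6% DMSO · Format – 1536-well plates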
NR1D1 modulator = Rev-erb alpha (human) modulation. Rev-erbα–FITC-DNA binding, fluorescence polarization, 90 min. activity, % at 10 µM. hit rate 0.79% among 370,000. AID 1259318;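 active = activity above about 14%, limit read from the data; passing the limit was not always enough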;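 note: 0% = DMSO wells with 35 nM protein and 100% = DMSO wells with 750 nM protein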
NR2E3 ag confirm = confirmation of human NR2E3 nuclear receptor agonists; shares compounds with NR2E3 ag-2; cell-free NR2E3 corepressor release, TR-FRET, 5 h; activation (reported as inhibition), % at 3.98 µM; hit rate 39% among 360; AID 2379; in the data active = activation above about 20%
PPARg-NCOR2 ag = PPARg-NCOR2 interaction agonism, NR2E3 counter-screen; hit rate 45% among 360; TR-FRET PPARg-NCOR2 coregulator interaction, biochemical; inhibition, % at 3.98 µM; AID 504787; shares compounds with NR2E3 ag-2; in the data active = inhibition above about 20%;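 note: 0% = DMSO vehicle and 100% = wells without protein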
PG9 bind confirm = PG9 antibody binding, confirmed. shares compounds with PG9 binder. TR-FRET PG9 antibody binding, biochemical. inhibition, % at 6.7 µM. hit rate 90% among 1,500; in the data active = inhibition above about 9%
PGV04 Ab binding = binds control antibody PGV04 in PG9 binder counter-screen; hit rate 95% among 1,500; TR-FRET PGV04 antibody-gp120 binding, biochemical; inhibition, % at 6.7 µM; shares compounds with PG9 binder; AID 651604; in the data active = inhibition above about 9.5%
* hit, by the source's call; . = not tested or not shown. This is a sample that favours compounds with a hit; in the whole collection about 1.6% have one here.

SMILES	PG9 binder	NR2E3 ag-1	PKA-R1A activ	PKA-R2B activ	NR2E3 ag-2	NR1D1 modulator	NR2E3 ag confirm	PPARg-NCOR2 ag	PG9 bind confirm	PGV04 Ab binding
COC(=O)[C@]12C[C@H](CC(=O)NCCCCc3ccccc3)C(=O)N(Cc3ccc(Cl)cc3Cl)C1=C[C@H](COCc1ccccc1)O[C@@H]2C	.	.	.	.	.	4.6	.	.	.	.
COc1ccccc1C1C(C(=O)c2ccc(C)o2)=C(O)C(=O)N1c1cc(C)on1 (configuration not stated)	6.0	-10.4	1.5	8.2	15.8	-3.1	.	.	.	.
O=C(C1=C(O)C(=O)N(CC2CCCO2)C1c1ccc(Cl)cc1Cl)c1ccco1 (configuration not stated)	10.7*	-15.3	-4.7	-8.3	29.6*	-4.8	24.0*	25.2*	19.0*	23.4*
Cc1nc(-c2ccc(Br)cc2)ccc1C(=O)O	13.8*	-6.5	-5.9	-0.6	24.7*	4.5	19.4	17.5	23.5*	29.8*
O=C(C1=C(O)C(=O)N(Cc2ccco2)C1c1cccnc1)c1cc2ccccc2o1 (configuration not stated)	15.3*	-19.1	-1.3	7.5	38.0*	-1.6	42.7*	42.0*	30.8*	46.2*
Cc1ccc2nc(-c3cccnc3)c(Nc3ccccc3C)n2c1	0.8	8.6	10.7	1.1	3.3	-3.1	.	.	.	.
CC(Sc1cnc2ccccc2n1)C(=O)O (configuration not stated)	12.6*	-4.7	-9.8	1.2	29.9*	8.4	6.1	8.9	17.8*	22.6*
O=C(C1=C(O)C(=O)N(CCCn2ccnc2)C1c1cccc(Br)c1)c1ccco1 (configuration not stated)	14.4*	3.2	-0.8	6.9	34.3*	-2.9	-0.2	-0.5	14.5*	14.8*
Cc1ccc(O)c(C2=Nc3ccccc3N=C(c3ccco3)C2)c1	59.0*	-49.5	0.9	-3.8	30.5*	18.9	3.9	19.5	55.0*	69.0*
CN(CCCOC(=O)c1cc2ccccc2o1)C1CN(Cc2cn(Cc3ccc([N+](=O)[O-])cc3)nn2)S(=O)(=O)C1 (configuration not stated)	.	.	.	.	.	3.5	.	.	.	.
N/C(=N\OC(=O)COc1ccc2ccccc2c1Br)c1cccnc1	10.2*	.	.	.	21.4*	3.5	11.8	6.0	13.5*	18.8*
COCCn1c(SCC(=O)c2c[nH]c3ccccc23)nnc1-c1ccncc1	.	4.3	4.3	0.2	-1.5	.	.	.	.	.
C[C@@H]1C[C@H]2[C@@H](Cc3ccccc3)C(=O)N3[C@H](c4ccccc4)[C@H](C)C[C@H]3[C@@H](Cc3ccccc3)C(=O)N2[C@@H]1c1ccccc1	.	.	.	.	.	5.2	.	.	.	.
S=c1nc(COc2ccccc2)[nH]c2ccccc12	12.8*	-84.5	-11.9	-8.2	30.9*	12.1	4.6	12.5	9.2*	9.4*
Cc1ccc(CNC(=O)c2cc3c(s2)CN(Cc2ccccc2)C3)cc1	17.9*	0.9	0.4	-0.7	20.5*	11.6	-5.9	-2.5	19.6*	21.4*
Cc1ccc(C(=O)C2=C(O)C(=O)N(Cc3cccnc3)C2c2ccc(Br)cc2)o1 (configuration not stated)	18.0*	16.2	-4.1	-1.7	20.9*	6.9	21.6*	18.4	29.4*	37.6*
O=C1C(=O)N(Cc2cccnc2)C(c2cccc(F)c2)/C1=C(/O)c1ccc2c(c1)OCO2 (configuration not stated)	21.2*	-6.9	-7.0	7.9	23.5*	-0.3	26.3*	28.0*	43.9*	51.9*
